According to PMC12248229 (PeerJ, 2025):

Assays:
in vivo = format: in vivo, Sprague-Dawley (SD) rats; settings: for half-life: t1/2, rats
Ugt1a7 = assay: qRT-PCR mRNA expression in rat liver and intestine after 7 days of dosing; format: in vivo; settings: after multiple doses
Procedure, shortened: (§1)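 Rats (n = 6/group) gavaged daily for 7 days with test compound: 2.5 or 1 mg/kg in 0.5% CMC-Na, or 100 mg/kg in 0.5% CMC-Na with 5% DMSO. Liver and intestine harvested under chloral hydrate and stored at −80 °C. TRNzol RNA extraction; 1 μg RNA reverse-transcribed. qPCR: 95 °C 15 min, then 40 cycles of 95 °C 10 s/60 °C 32 s. […] reference; 2^−ΔΔCT.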

P-gp = assay: as above; format: in vivo; settings: after multiple doses
Procedure, shortened: as §1

Oatp1b2 = assay: qRT-PCR mRNA expression in rat liver after 7 days of dosing; format: in vivo; settings: after multiple doses
Procedure, shortened: as §1

[1] = Stability of analytes in rat plasma; format: physicochemical; settings: n = 6
[2] = cited from earlier work
[3] = tested on: patients with chronic kidney disease; settings: diverse group of patients with chronic kidney disease, ref Fauchier, Fauchier & Angoulvant, 2021, Herrington et al., 2023, Santos-Gallego et al., Wanner et al., 2016; cited from earlier work
[4] = rats, coadministered with sorafenib, versus control group
[5] = rats, empagliflozin […] after sorafenib 100 mg/kg for 7 consecutive days, n = 6
[6] = Autosampler (15 °C) for 6 h, nominal 15 ng/mL
[7] = Autosampler (15 °C) for 6 h, nominal 800 ng/mL
[8] = Autosampler (15 °C) for 6 h, nominal 1,500 ng/mL
[9] = Room temperature for 4 h, nominal 15 ng/mL
[10] = Room temperature for 4 h, nominal 800 ng/mL
[11] = Room temperature for 4 h, nominal 1,500 ng/mL
[12] = Three freeze–thaw cycles (−80 °C to 25 °C), nominal 15 ng/mL
[13] = Three freeze–thaw cycles (−80 °C to 25 °C), nominal 800 ng/mL
[14] = Three freeze–thaw cycles (−80 °C to 25 °C), nominal 1,500 ng/mL
[15] = −80 °C for 30 days, nominal 15 ng/mL
[16] = −80 °C for 30 days, nominal 800 ng/mL
[17] = −80 °C for 30 days, nominal 1,500 ng/mL

**Q.** Which AUC(0-t) (in vivo; Sprague-Dawley, rat, in vivo, po, […], AUC0–t, rats, empagliflozin […] after sorafenib 100 mg/kg for 7 consecutive days, n = 6) does the source give for OC[C@H]1O[C@@H](c2ccc(Cl)c(Cc3ccc(O[C@H]4CCOC4)cc3)c2)[C@H](O)[C@@H](O)[C@@H]1O [Empagliflozin] here?
**A.** Its AUC(0-t) is 563 ± 110 ng·h/mL.

**Q.** And the AUC(0-inf) (in vivo; Sprague-Dawley, rat, in vivo, po, […], AUC0–∞, rats, empagliflozin […] after sorafenib 100 mg/kg for 7 consecutive days, n = 6)?
**A.** Its AUC(0-inf) is 586 ± 104 ng·h/mL.

**Q.** What about the Cmax (in vivo; Sprague-Dawley, rat, in vivo, po, […], Cmax, rats, empagliflozin […] after sorafenib 100 mg/kg for 7 consecutive days, n = 6) of the same compound?
**A.** Its Cmax is 231 ± 78.5 ng/mL.

**Q.** And the MRT last (in vivo; Sprague-Dawley, rat, in vivo, po, […], MRT0–t, rats, empagliflozin […] after sorafenib 100 mg/kg for 7 consecutive days, n = 6)?
**A.** Its MRT last is 2.86 ± 0.21 h.

**Q.** And the MRT inf (in vivo; Sprague-Dawley, rat, in vivo, po, […], MRT0–∞, rats, empagliflozin […] after sorafenib 100 mg/kg for 7 consecutive days, n = 6)?
**A.** The MRT inf was 3.44 ± 0.52 h.

**Q.** What about the Tmax (in vivo; Sprague-Dawley, rat, in vivo, po, […], rats, empagliflozin […] after sorafenib 100 mg/kg for 7 consecutive days, n = 6) of the same compound?
**A.** The Tmax was 24 ± 10.2 min.

**Q.** What about the Tmax (in vivo; Sprague-Dawley, rat, in vivo, po, […], rats, empagliflozin […] oral, alone, n = 6) of the same compound?
**A.** The Tmax was 16.8 ± 7.2 min.

**Q.** What about the half-life (in vivo; Sprague-Dawley, rat, in vivo, po, […], empagliflozin […] after sorafenib 100 mg/kg for 7 consecutive days, n = 6) of the same compound?
**A.** The half-life was 188 ± 65.4 min.

**Q.** What about the half-life (in vivo; Sprague-Dawley, rat, in vivo, po, […], empagliflozin […] oral, alone, n = 6) of the same compound?
**A.** Its half-life is 302 ± 137 min.

**Q.** What about the “difference in Cmax of empagliflozin (higher than control)” value (in vivo; rats receiving both drugs versus control group) of the same compound?
**A.** The value was “not statistically significant”.

**Q.** What about the “decrease of Vz/F of empagliflozin” value (in vivo; [4]) of the same compound?
**A.** The value was 50.68%.

**Q.** What about the “increase of AUC0–t of empagliflozin” value (in vivo; [4]) of the same compound?
**A.** The value was 44.65%.

**Q.** And the “increase of AUC0–∞ of empagliflozin” value (in vivo; [4])?
**A.** Its value is 30.59%.

**Q.** What about the CLz (in vivo; [5]) of the same compound?
**A.** Its CLz is 4.38 ± 0.75 L/h/kg.

**Q.** What about the Vz (in vivo; [5]) of the same compound?
**A.** Its Vz is 20.18 ± 8.16 L/kg.

**Q.** What about the Vz (in vivo; rats, empagliflozin […] oral, alone, n = 6) of the same compound?
**A.** The Vz was 40.92 ± 16.03 L/kg.

**Q.** And the “inhibition of mRNA expression of Ugt1a7” value (Ugt1a7; rat intestine)?
**A.** The value was “no significant inhibition”.

**Q.** And the “decrease of mRNA expression of Ugt1a7” value (Ugt1a7; rat liver)?
**A.** The value was 40.07%.

**Q.** What about the “decrease of mRNA expression of P-gp” value (P-gp; rat intestine) of the same compound?
**A.** The value was 22.77%.

**Q.** What about the “decrease of mRNA expression of P-gp” value (P-gp; rat liver) of the same compound?
**A.** Its value is 61.19%.

**Q.** And the “decrease of mRNA expression of Oatp1b2” value (Oatp1b2)?
**A.** Its value is 37.43%.

**Q.** What about the “Stability: Accuracy (RE%)” value [1, 6] of the same compound?
**A.** The value was 4.78%.

**Q.** And the “Stability: Mean ± SD measured concentration” value (“Stability: Mean ± SD” for short) [1, 6]?
**A.** Its value is 15.72 ± 0.78 ng/mL.

**Q.** And the “Stability: Accuracy (RE%)” value [1, 7]?
**A.** The value was 6.63%.

**Q.** And the “Stability: Mean ± SD” value [1, 7]?
**A.** The value was 853.00 ± 50.88 ng/mL.

**Q.** What about the “Stability: Accuracy (RE%)” value [1, 8] of the same compound?
**A.** Its value is 3.89%.

**Q.** And the “Stability: Mean ± SD” value [1, 8]?
**A.** Its value is 1,558.33 ± 99.48 ng/ml.

**Q.** And the “Stability: Accuracy (RE%)” value [1, 9]?
**A.** The value was −0.67%.

**Q.** What about the “Stability: Mean ± SD” value [1, 9] of the same compound?
**A.** The value was 14.90 ± 0.91 ng/mL.

**Q.** And the “Stability: Accuracy (RE%)” value [1, 10]?
**A.** Its value is 4.71%.

**Q.** And the “Stability: Mean ± SD” value [1, 10]?
**A.** Its value is 837.67 ± 29.62 ng/mL.

**Q.** What about the “Stability: Accuracy (RE%)” value [1, 11] of the same compound?
**A.** Its value is 2.22%.

**Q.** What about the “Stability: Mean ± SD” value [1, 11] of the same compound?
**A.** The value was 1,533.33 ± 37.77 ng/ml.

**Q.** What about the “Stability: Accuracy (RE%)” value [1, 12] of the same compound?
**A.** Its value is −0.67%.

**Q.** And the “Stability: Mean ± SD” value [1, 12]?
**A.** The value was 14.90 ± 0.91 ng/mL.

**Q.** And the “Stability: Accuracy (RE%)” value [1, 13]?
**A.** The value was 6.65%.

**Q.** And the “Stability: Mean ± SD” value [1, 13]?
**A.** Its value is 853.17 ± 38.25 ng/mL.

**Q.** What about the “Stability: Accuracy (RE%)” value [1, 14] of the same compound?
**A.** The value was 1.11%.

**Q.** What about the “Stability: Mean ± SD” value [1, 14] of the same compound?
**A.** Its value is 1,516.67 ± 97.50 ng/ml.

**Q.** What about the “Stability: Accuracy (RE%)” value [1, 15] of the same compound?
**A.** The value was 1.56%.

**Q.** What about the “Stability: Mean ± SD” value [1, 15] of the same compound?
**A.** Its value is 15.23 ± 1.43 ng/mL.

**Q.** And the “Stability: Accuracy (RE%)” value [1, 16]?
**A.** The value was 4.15%.

**Q.** What about the “Stability: Mean ± SD” value [1, 16] of the same compound?
**A.** Its value is 833.17 ± 38.43 ng/mL.

**Q.** What about the “Stability: Accuracy (RE%)” value [1, 17] of the same compound?
**A.** The value was −1.78%.

**Q.** What about the “Stability: Mean ± SD” value [1, 17] of the same compound?
**A.** The value was 1,473.33 ± 93.31 ng/ml.

**Q.** And the “systemic exposure of each metabolite, of the total drug-related material” value ([2]; after oral administration, no reference given)?
**A.** The value was “less than 10%”.

**Q.** And the “time to highest levels in the body” value ([2]; following a single oral dose, ref Scheen, 2014)?
**A.** The value was 1.0 to 2.0 h.

**Q.** And the “dose eliminated in urine unchanged” value ([2]; ref Scheen, 2014)?
**A.** Its value is 11–19%.

**Q.** What about the “lowering of the occurrence of cardiovascular death events” value [3] of the same compound?
**A.** Its value is 18%.
